Screens deposited in PubChem BioAssay by several laboratories.
TAAR1 antag: human TAAR1 antagonism; Q96RJ0; CHO RD-HGA16 TAAR1, Fluo-8 calcium fluorescence, antagonist; inhibition, % at 3 µM; 1.5% of 360,000 active;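 active = inhibition above a per-plate cutoff, the mean inhibition of test compounds on that plate plus 3 SD, cut at about 49% in these data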;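 note: 0% = DMSO plus EC80 beta-PEA response and 100% = DMSO alone without agonist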
Target sequence (Q96RJ0 whole entry, looked up): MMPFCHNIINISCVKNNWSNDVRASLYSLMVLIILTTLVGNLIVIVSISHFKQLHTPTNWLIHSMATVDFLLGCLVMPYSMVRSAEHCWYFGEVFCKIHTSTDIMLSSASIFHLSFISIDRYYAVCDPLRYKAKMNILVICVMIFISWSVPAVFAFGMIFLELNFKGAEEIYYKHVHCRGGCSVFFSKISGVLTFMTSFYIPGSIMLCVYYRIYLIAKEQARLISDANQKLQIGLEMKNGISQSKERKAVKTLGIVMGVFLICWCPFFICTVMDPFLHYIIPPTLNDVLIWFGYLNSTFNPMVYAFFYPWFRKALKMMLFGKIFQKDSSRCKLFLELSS
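Material: CHO RD-HGA16 cells bearing hTAAR1; compound dosing: one-point dosing, 3 µM nominal final; schedule: dye loading 75 min at 37 °C, then 30 min room temperature; measured by: calcium fluorescence with Fluo-8; control set: vehicle and agonist controls; replication: n of 1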
Rce1 inhib: yeast Ras-converting enzyme inhibition; Q03530; yeast membranes, quenched prenylated peptide cleavage fluorescence; calls only; 0.27% of 290,000 active; AID 2563;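 active = fall in fluorescence gain of 50% or more versus controls, with final raw signal at or below 3038400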;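 note: plate controls were neutral control wells for no effect and wells lacking membranes for full effect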
Target sequence (Q03530 whole entry, looked up): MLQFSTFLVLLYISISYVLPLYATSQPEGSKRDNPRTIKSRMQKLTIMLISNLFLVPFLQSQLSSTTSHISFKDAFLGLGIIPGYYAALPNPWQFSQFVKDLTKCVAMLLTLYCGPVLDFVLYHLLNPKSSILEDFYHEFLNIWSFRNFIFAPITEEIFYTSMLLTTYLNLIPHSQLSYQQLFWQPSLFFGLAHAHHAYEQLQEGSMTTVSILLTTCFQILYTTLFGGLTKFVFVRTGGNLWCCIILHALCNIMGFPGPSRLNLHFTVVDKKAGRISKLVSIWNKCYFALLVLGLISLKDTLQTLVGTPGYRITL
TAAR1 ag: agonists of human TAAR1; Q96RJ0; CHO RD-HGA16 TAAR1, Fluo-8 calcium fluorescence; vehicle wells 0%, saturating PEA agonist 100%; activation, % at 3 µM; 0.99% of 360,000 active; AID 624467;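 active = activation above the mean activation of all test compounds in the run plus 3 SD, cut at about 38% in these data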
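Test system: RD-HGA16 (CHO) cells co-expressing Gα16 and hTAAR1 | Doses: Single dose, 3 µM | Schedule: 17-24 h seeding, 75 min 37 °C dye, 30 min RT | Evaluation: % activation from peak over basal fluorescence ratio, DMSO-to-PEA scaled | Technique: Kinetic Fluo-8 calcium fluorescence | Benchmarks: Low control DMSO, high control PEA (EC100)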
VLA-4 inh: inhibition in a human VLA-4 binding assay. P13612. VLA-4 expressing cells, ligand binding flow cytometry. inhibition, % (about 7 µM as worked out from the volumes in the protocol). 0.2% of 330,000 active. AID 2557; in the data active = inhibition above about 50%
Platelet DG rel: platelet dense granule release activity | inhibition, %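 (compounds screened at 7.5 µM in platelet-rich plasma)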 | human platelet-rich plasma, SFLLRN dense granule ATP release, luminescence | 0.22% of 300,000 active;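 active = mean replicate score, as percent of positive control, at or above 50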
VLA-4 allo CP: human VLA-4 allosteric modulation in cherry picked compounds; shares compounds with VLA-4 inh; U937 cells, HUTS-21 LIBS mAb binding, flow cytometry; LDV ligand present at threefold Kd; inhibition, % at 6.7 µM; 2% of 1,300 active; in the data active = inhibition above about 40%;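 note: 0% = ligand without compound and 100% = no ligand background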
Numbers without * were called inactive; i = inactive; . = not tested or not shown; ! = not active in a repeat. Most compounds without a hit are left out; they make up all but 2.6% or so of the library.

SMILES | TAAR1 antag | Rce1 inhib | TAAR1 ag | VLA-4 inh | Platelet DG rel | VLA-4 allo CP
Cc1cc(=O)oc2cc(OS(C)(=O)=O)ccc12 | -25.7 | i | 3.0 | 41.0 | -5.8 | 5.4
C[C@]12CC[C@@H]3c4ccc(OS(=O)(=O)O)cc4CC[C@H]3[C@@H]1CCC2=O | 0.4 | i | 2.1 | 7.8 | -0.8 | .
COc1ccc(-c2sc3cc4c(cc3c2-c2ccc(OCCN3CCOCC3)cc2)OCO4)cc1 | -11.0 | . | 1.8 | 26.1 | . | 15.0
CN(CC(=O)NCc1ccccc1F)S(=O)(=O)c1ccc(Cl)cc1 | -9.3 | i | 2.6 | 5.6 | 16.8 | 0.7
Clc1cc(CSc2ccccc2)nc(-c2ccccc2)n1 | -7.5 | i | -1.9 | 94.2* | 1.1 | 5.4
CCOC(=O)c1ccc(NC(=O)CN(c2ccc(C)cc2)S(=O)(=O)c2c(C)nn(C)c2C)cc1 | 39.5 | i | 12.8 | 14.9 | 1.3 | 8.1
CCc1ccccc1NC(=O)C1NC(=O)CC1c1ccccc1 (centres undefined) | -17.3 | i | 0.2 | 56.0* | -1.6 | 3.7
COC(=O)C1CC(C(=O)OC)C2C(C(=O)OC)CC(C(=O)OC)C12 (centres undefined) | -1.0 | . | 0.7 | . | . | .
COc1ccc(CCn2c(C)cc(C(=O)CN3C(=O)C(=O)N(Cc4ccco4)C3=O)c2C)cc1 | 16.3 | . | 0.7 | -3.6 | . | .
Cc1c(Cl)ccc2sc(NC(=O)c3ccco3)nc12 | -5.2 | i | 7.2 | 53.5* | 0.8 | 2.0
COc1cc(CCCN2C(=O)C(=O)NC[C@@H]2C(C)O)cc(OC)c1OC (some centres undefined) | 12.0 | i | 1.4 | -6.0 | -3.6 | -4.1
O=C(Nc1ccc(Cl)c(Cl)c1)c1ccc(Cl)c(Cl)c1 | 37.1 | i | 4.7 | -11.2 | -3.1 | .
O=C(COC(=O)c1ccccc1Br)Nc1ccccc1F | 8.8 | i | 3.4 | 36.2 | 2.5 | 8.1
COc1ccccc1N(C)S(=O)(=O)c1ccc(C)c(C(=O)NCc2ccccn2)c1 | 13.3 | . | 6.7 | -2.9 | . | .
Clc1ccc(SCc2cc(Cl)nc(-c3ccccc3)n2)cc1 | -26.5 | i | 1.9 | 0.1 | 12.2 | .
Cc1ccc(NC(=O)COc2ncnc3c(Cl)cc(Cl)cc23)cc1[N+](=O)[O-] | 9.0 | i | -0.2 | 40.5 | -35.9 | -21.6
COc1ccccc1CCn1cnc(-c2cccc(Br)c2)c1CC(C)C | 29.6 | . | 21.9 | . | . | .
Cc1cc(O)c(NC(=O)c2cc([N+](=O)[O-])ccc2Cl)cc1C | 11.1 | i | 10.8 | 51.2* | -1.9 | -7.7
CNc1ncnc2c1ncn2[C@H]1CN(Cc2cccs2)C[C@@H](CO)O1 | -6.3 | . | 1.4 | . | . | .
COCCCC1CCN(Cc2nc(-c3ccccc3)no2)CC1 | -3.1 | i | 2.6 | 42.3 | 5.1 | 7.0
CCOC(=O)C1=CCN(S(=O)(=O)c2ccc(Br)cc2)C1c1cccc(Br)c1 (centres undefined) | -2.5 | . | 0.0 | . | . | .
CCc1ccc([C@H]2C(C(=O)O)=C[C@@H](CC)N2S(=O)(=O)c2ccc(C)cc2)cc1 | -6.0 | . | 2.1 | 23.5 | . | -1.4
Cc1cc(Cl)c(S(=O)(=O)N2CCCC2)cc1OCC(=O)NC1CCCCC1 | 7.7 | i | 25.2 | 68.3* | 2.1 | 6.5
Cc1cc(OC(=O)c2cc(F)c(F)cc2Cl)nc(C)n1 | 0.2 | i | 2.7 | 62.6* | 3.4 | 14.4
O=C(O/N=C\c1ccc(N2CCCCC2)c([N+](=O)[O-])c1)c1cccc(Cl)c1 | -20.2 | i | 0.0 | 1.6 | -2.8 | .
SMILES | TAAR1 antag | Rce1 inhib | TAAR1 ag | VLA-4 inh | Platelet DG rel | VLA-4 allo CP
CC(=O)c1ccc(NS(=O)(=O)c2ccc(N)cc2)cc1 | 5.2 | i | 11.2 | 7.1 | -2.9 | -2.8
Cc1csc2nc(CNC(=O)CCC(=O)O)cn12 | -13.1 | i | 5.1 | 11.3 | -6.8 | .
Cc1cccc(N(O)C(=O)Nc2cccc(Cl)c2)c1 | 12.2 | i | 11.2 | 17.8 | -4.2 | .
O=C(NCCCn1ccnc1)C(=O)NCC(c1cccnc1)N1CCN(c2ccccc2)CC1 (centres undefined) | -6.6 | i | 0.3 | 57.2* | -5.6 | -6.8
CCOC(=O)c1[nH]c(C)c(C(=O)OCC(=O)N2CCCCC2C)c1C (centres undefined) | 4.4 | i | 8.0 | 61.2* | -2.6 | 15.7
CC(C)(C)c1cc(NC(=O)C2(C)CCN2C(=O)C2(c3ccccc3)CC2)no1 (centres undefined) | 4.8 | . | -1.1 | . | . | .
CCOc1c(OC)cccc1C1CC(=O)Nc2cc3c(cc21)OCCO3 (centres undefined) | -0.2 | i | 2.1 | -10.4 | 4.7 | -5.8
Cc1ccccc1CNC(=O)C1CCC(=O)N(CC2CCCCC2)C1 (centres undefined) | -22.5 | i | 1.7 | -1.0 | 14.3 | .
CCOC(=O)C1(Cc2ccccc2Cl)CCN(C(=O)CCn2ccnc2C)CC1 | 15.1 | i | -1.1 | 52.9* | 11.2 | -6.2
CCN(CC)S(=O)(=O)c1ccc(NC(=O)Cn2c(=O)oc3ccccc32)cc1 | -16.9 | i | 14.1 | 7.1 | 6.2 | 4.4
COc1ccc2nc(N3CCN(C(=O)C4COc5ccccc5O4)CC3)sc2c1 (centres undefined) | 31.9 | i | 9.2 | 25.7 | 0.1 | .
CC1(C)CC(NCCN2CCN(C3=CC(=C(C#N)C#N)CC(C)(C)C3)CC2)=CC(=C(C#N)C#N)C1 | 19.6 | i | 0.6 | 49.9* | -2.8 | 5.1
CCC(Sc1ccc2nnc(-c3ccc(OC)c(OC)c3)n2n1)C(=O)O (centres undefined) | -7.5 | i | 10.7 | 7.4 | -1.3 | 0.4
CCCCn1cc(C(C)(C)C)c(C#N)c1NC(C)=O | -26.7 | i | 2.4 | 50.4* | 0.4 | 0.0
COc1cc(OC)cc(-c2sc3ccc(OC)cc3c2-c2ccc(OCCN3CCOCC3)cc2)c1 | . | . | . | . | . | 6.5
NC(=O)NC(Cc1ccccc1)C(=O)N1CCN(S(=O)(=O)c2ccc(Cl)cc2)CC1 (centres undefined) | -14.1 | . | 11.3 | 12.8 | . | .
O=C(Nc1cccc([N+](=O)[O-])c1)c1ccc([N+](=O)[O-])o1 | -3.2 | . | 7.0 | . | . | .
CC(C)(C)NC(=O)N1c2ccccc2Sc2ccccc21 | -19.8 | i | 4.4 | 54.4* | 2.2 | 2.6
COC(=O)C1=C(C)N(Cc2cccc(C(F)(F)F)c2)C(=NCc2ccc(C(F)(F)F)cc2)NC1c1ccc(Cl)cc1 (centres undefined) | 31.4 | . | 13.2 | . | . | .
CCn1cc(C(=O)OCc2cccc(Br)c2)c(=O)c2ccc(C)nc21 | -8.4 | i | 15.4 | 53.6* | 0.7 | 0.0
NC(=O)Cn1cc(C(=O)C(=O)N2CCOCC2)c2ccccc21 | -11.8 | i | 1.7 | -0.5 | 6.3 | 0.3
CCCc1ccc(OCCNC(=O)CC)cc1 | -20.2 | i | 0.3 | 50.8* | 4.8 | 0.0
O=C(O)c1c(C(=O)O)c(-c2ccc(F)cc2)n2c1CCC2 | -9.3 | i | 6.3 | 43.6 | -5.3 | -12.6
CCc1ccc(OCc2nnc(SCC(=O)Nc3cccc(C(=O)N4CCOCC4)c3)o2)cc1 | 12.3 | i | 7.1 | 42.9 | 4.7 | 4.5
O=C(c1c(F)cccc1F)N1CCN(c2ccccc2F)CC1 | -10.4 | i | 9.2 | 37.2 | 3.2 | .
